Screening results as filed in PubChem BioAssay.
Only some compounds are listed: those with a hit (about 2.6% of all), similar ones and a draw of the others.
IMP-1 inhibitor: inhibitors of Pseudomonas aeruginosa IMP-1 metallo-beta-lactamase; purified IMP-1, nitrocefin hydrolysis, epi-absorbance fluorescence; inhibition, % at 5.6 µM; actives 0.45% (n = 290,000);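 active means inhibition above the mean plus 3 SD of all compounds in the same screening run, cut at about 4.5% in these data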;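 further: 0% = IMP-1 with DMSO and 100% = DMSO wells lacking enzyme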
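system = purified recombinant IMP-1 beta-lactamase | amount = 0.2 nM IMP-1, as dispensed | medium = HEPES buffer pH 7.1 with ZnSO4 and Brij 35 | times = 25 °C, 15 min preincubation, 25 min reaction | detection = plate fluorescence quenching by hydrolysis product, ex 480/em 530 nm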
Calb FLC: affects C. albicans growth with fluconazole; C. albicans CaCi-2 + fluconazole, Alamar Blue growth, 48 h; growth inhibition, % (test concentration not listed); actives 0.57% (n = 300,000);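 active means growth inhibition above about 58% in most replicates, limit read from the data, passing the limit was not always enough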;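 further: all wells also contain fluconazole at 8 µg/ml as a sub-toxic cotreatment; 0% = median of DMSO wells and 100% = median of geldanamycin control wells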
ASAP1 inh: blocks human ASAP1-stimulated Arf1 GTP hydrolysis; actives 0.19% (n = 360,000); GDP FP detection; inhibition, % at 16.5 µM; AID 624377; in the data active means inhibition above about 25%;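 further: 0% = vehicle with enzyme and substrate and 100% = no enzyme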
Target sequence (Q9ULH1 325-724 limits assumed): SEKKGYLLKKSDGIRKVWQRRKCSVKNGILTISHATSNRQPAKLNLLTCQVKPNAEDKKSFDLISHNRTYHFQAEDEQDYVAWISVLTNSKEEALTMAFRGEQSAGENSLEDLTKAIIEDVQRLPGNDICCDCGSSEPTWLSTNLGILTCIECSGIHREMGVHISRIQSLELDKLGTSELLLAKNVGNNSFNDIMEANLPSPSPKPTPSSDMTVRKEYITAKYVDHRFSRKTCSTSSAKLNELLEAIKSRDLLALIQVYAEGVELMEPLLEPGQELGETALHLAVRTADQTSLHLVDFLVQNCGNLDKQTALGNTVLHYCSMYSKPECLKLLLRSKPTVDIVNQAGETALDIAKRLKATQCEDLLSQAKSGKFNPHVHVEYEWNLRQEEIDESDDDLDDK
VIM-2 inh: inhibitors of Pseudomonas aeruginosa VIM-2 metallo-beta-lactamase. actives 0.89% (n = 290,000). AID 1527. inhibition, % at 5.6 µM. purified VIM-2, nitrocefin hydrolysis, epi-absorbance fluorescence;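 active means inhibition above the mean of all tested compounds plus 3 SD, cutoff set per screening run, cut at about 7.5% in these data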;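 further: red hydrolysis product quenches plate fluorescence so inhibitors raise well fluorescence; 0% = enzyme with DMSO and 100% = DMSO without enzyme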
PHOSPHO1 block: inhibitors of human PHOSPHO1 phosphatase. Q8TCT1. recombinant PHOSPHO1, absorbance phosphatase assay. inhibition, % at 13.3 µM. actives 1.1% (n = 290,000). AID 1565; in the data active means inhibition above about 60%
ARFGAP1 inh: inhibits rat ARF GTPase activating protein 1. Q62848. AID 651572. Arfgap1-stimulated ARF1 GTP hydrolysis, GDP FP detection. inhibition, % at 16.5 µM. actives 0.26% (n = 360,000);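 active means inhibition above a per-plate limit, mean inhibition of low control wells plus 3 SD, cut at about 25% in these data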;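 further: 0% = DMSO wells with enzyme and 100% = wells lacking Arfgap1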
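Material: truncated rat Arfgap1 GAP domain; Incubation: compound-enzyme preincubation 20 min, reaction 120 min, detection 60 min, 25 °C; Read-out: percent inhibition of Arfgap1-stimulated GTP hydrolysis; Technique: FP, GDP Alexa 633 tracer displaced from anti-GDP antibody, 620/688 nm; Controls: No-Arfgap1 wells (100%) versus DMSO full-reaction wells (0%); Replication: single well per compound.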
The depositor's hits bear a star; · = no result given.

SMILES	IMP-1 inhibitor	Calb FLC	ASAP1 inh	VIM-2 inh	PHOSPHO1 block	ARFGAP1 inh
COC(=O)c1cnc(NC(=O)C2(C)CCN2C(=O)C(C)C)s1 (configuration not stated)	·	·	3	·	·	-5
COc1cc([C@@H]2c3cc4c(cc3[C@@H](NC3CCN(Cc5ccccc5)CC3)[C@H]3COC(=O)[C@H]23)OCO4)cc(OC)c1O	·	101*	·	·	35	·
CCc1cc2c(nc1CC)CCCN2Cc1ccc(Br)cc1	·	·	8	·	·	-9
Cc1ccc2oc(=O)c3cc(C(=O)NCc4ccco4)sc3c2c1	-3	3	4	-2	-4	-1
Cc1cc(N2CCN(C(=O)OC(C)(C)C)C[C@H]2C)ccc1N1CCN(Cc2ccccc2)[C@@H](C)C1	·	·	-10	·	·	19
Cc1nc2c(ccc3nc(NC(=O)C4CC4)sc32)s1	-2	2	0	8.6*	62*	4
C[C@@H]1Cn2cnc(C(=O)N(C)Cc3ccccc3)c2C(=O)N1	·	·	-8	·	·	1
COc1ccccc1C(=O)N1CCN(C(=O)[C@@H](Cc2ccccc2)NC(=O)[C@H]2O[C@@H](n3cnc(C(N)=O)n3)[C@H](O)[C@@H]2O)CC1	·	·	4	·	·	7
O=C(O)[C@@H]1CSC2c3ccccc3C(=O)N21 (some centres not stated)	25*	-7	10	-1	20	2
COc1ccc(-c2cc(N)n(S(=O)(=O)c3c(F)c(F)c(F)c(F)c3F)n2)cc1OC	-2	76*	10	0	21	-6
O=C(c1ccc(=O)oc1)N1CCN(c2ccc(F)cc2)CC1	·	1	8	·	-4	-7
CCCCC(=O)NNC(=S)NC(=O)c1cccc([N+](=O)[O-])c1	-3	16	-2	-5	94*	-7
S=C(Nc1cccnc1)Nc1cccc2cnccc12	-3	12	-11	5	56	17
CCN(CC)c1ccc(NC(=O)Cn2cc3c(n2)CCC(C)C3)c(C)c1 (configuration not stated)	-5	0	4	-3	83*	7
COC(=O)[C@]12C[C@H](CC(=O)N3CCCCC3)C(=O)N(Cc3ccc4c(c3)OCO4)C1=C[C@H](COCc1ccccc1)O[C@@H]2C	·	·	0	·	·	4
Cc1cc(OCC(=O)Nc2ccc(N3CCN(C(=O)c4ccco4)CC3)cc2)cc(C)c1Cl	-2	0	-5	-2	73*	1
CC(=O)c1c(C)[nH]c(C(=O)CSc2nnc(-c3ccco3)n2Cc2ccccc2)c1C	-2	8	-14	-1	62*	-1
COc1cccc(CN(C)C(=O)c2cc(COc3ccc4ncccc4c3)on2)c1	-2	-8	5	-1	61*	7
COc1ccc(/C=N/NC(=O)CN(C)S(=O)(=O)c2ccc(NC(C)=O)cc2)cc1	31*	19	3	-2	22	7
CC(C)(C)c1ccc(C(=O)CC(=O)c2cc(Cl)ccc2O)cc1	-3	106*	14	-2	1	0
O=C1CC2c3cc(-c4cc5ccccc5o4)ccc3CCN2C(=O)CN1Cc1ccccc1 (configuration not stated)	·	·	16	·	·	-2
O=C(NC1CCCC1)C(c1ccccc1)n1c(-c2cccc3ccccc23)nc2ccccc21 (configuration not stated)	·	·	-8	·	·	15
CCOc1cc(/C=C(\C#N)C(=O)NCC2CCCO2)ccc1O (configuration not stated)	-2	9	-3	0	-6	0
[O-]/C(=C(\C(=S)NCc1ccco1)[n+]1ccccc1)c1ccccc1Br	4.8*	-5	3	0	38	3
Cc1cccc2cc(COC(=O)c3cccnc3)c(=O)[nH]c12	-1	-4	-11	0	78*	1
Cc1ccc(S(=O)(=O)c2c(C)nn(C(C)(C)C)c2OC(=O)c2ccc(Br)o2)cc1	-1	87*	-7	-2	51	2
CC(=O)Nc1ccc(NC(=O)CSc2ccc(C(F)(F)F)cc2[N+](=O)[O-])cc1	0	11	7	2	-9	-4
CCOC(=O)C1(Cc2cccc(OC)c2)CCCN(Cc2nccn2CC)C1 (configuration not stated)	-3	-15	9	-4	60*	12
